In ChEMBL document CHEMBL3046122, “Preparation and biological activity of four epiprogoitrin myrosinase-derived products” (2001):
Activity calls are given as the source filed them. No cut-off for these calls is given here.

What was measured:
Lactuca sativa [1] = assay: Toxicity against Lactuca sativa (lettuce) assessed as root apex necrosis at low concentration after 7 days; format: functional, organism-based
Outline: (§1)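 Lettuce (L. sativa cv. Romana) seeds were kept on filter paper at 20 °C for 7 days with each product at 0.4-32.0 mM. Seedlings were scored at the end for abnormalities: root apex necrosis, absent cotyledons, and imbibed seeds with broken coats from starting radicle protrusion.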

Lactuca sativa [2] = assay: Toxicity against Lactuca sativa (lettuce) assessed as Inhibition of root growth up to 16 mM after 7 days relative to control; format: functional, organism-based
Outline: (§2)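 Lettuce (L. sativa cv. Romana) seeds were kept on filter paper at 20 °C for 7 days with each product at 0.4-32.0 mM. Root length of normal seedlings was measured at the end and given as percent of the untreated control. Three replicates were run.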

Lactuca sativa [3] = assay: Antigerminative activity against Lactuca sativa (lettuce) seeds at 0.8 to 20 mM after 7 days relative to control; format: functional, organism-based
Outline: (§3)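 Lettuce (L. sativa cv. Romana) seeds germinated on filter paper at 20 °C for 7 days with each product at 0.4-32.0 mM. Read-out is the mean percentage of normal seedlings, expressed as percent of the untreated control.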

Lactuca sativa [4] = assay: Toxicity against Lactuca sativa (lettuce) assessed as decrease in cotyledons at low concentration after 7 days; format: functional, organism-based; outline: as §1
Lactuca sativa [5] = assay: Toxicity against Lactuca sativa (lettuce) assessed as seed radicle protrusion at low concentration after 7 days; format: functional, organism-based; outline: as §1
Lactuca sativa [6] = assay: Toxicity against Lactuca sativa (lettuce) assessed as imbibed seed with broken seed coat at low concentration after 7 days; format: functional, organism-based; outline: as §1
Lactuca sativa [7] = assay: Antigerminative activity against Lactuca sativa (lettuce) seeds up to 2.4 to 3.2 mM after 7 days relative to control; format: functional, organism-based; outline: as §3
Lactuca sativa [8] = assay: Toxicity against Lactuca sativa (lettuce) assessed as Inhibition of root growth after 7 days relative to control; format: functional, organism-based; outline: as §2
Lactuca sativa [9] = assay: Toxicity against Lactuca sativa (lettuce) assessed as Inhibition of root growth at 8 to 32 mM after 7 days relative to control; format: functional, organism-based
Outline: (§4)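 Lettuce (L. sativa cv. Romana) seeds germinated on filter paper at 20 °C for 7 days with doses of 0.4-32.0 mM. Root length of normal seedlings was measured at the end and expressed as percent of control. Three replicates were run, with standard error given.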

Lactuca sativa [10] = assay: Toxicity against Lactuca sativa (lettuce) assessed as branched root formation at low concentration after 7 days; format: functional, organism-based
Lactuca sativa [11] = assay: Toxicity against Lactuca sativa (lettuce) assessed as root tissue rotting at 32 mM after 7 days; format: functional, organism-based
Lactuca sativa [12] = assay: Toxicity against Lactuca sativa (lettuce) assessed as Inhibition of root growth at 4 mM after 7 days relative to control; format: functional; design: scale not given: the % may be the effect or the level left; outline: as §4
Lactuca sativa [13] = assay: Antigerminative activity against Lactuca sativa (lettuce) seeds at 24 to 32 mM after 7 days relative to control; format: functional, organism-based
Outline: (§5)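 Lettuce seeds (L. sativa cv. Romana) incubated on filter paper at 20 °C for 7 days with each product at 0.4-32.0 mM. Read-out was the mean percentage of normal seedlings, expressed as percent of the untreated control.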

Lactuca sativa [14] = assay: Antigerminative activity against Lactuca sativa (lettuce) seeds up to 16 mM after 7 days relative to control; format: functional, organism-based; outline: as §5
Lactuca sativa [15] = assay: Toxicity against Lactuca sativa (lettuce) assessed as decrease in root hair at 24 to 32 mM after 7 days; format: functional, organism-based
Lactuca sativa [16] = assay: Toxicity against Lactuca sativa (lettuce) assessed as Inhibition of root growth at 0.4 to 2 mM after 7 days relative to control; format: functional, organism-based; outline: as §2
Lactuca sativa [17] = assay: Antigerminative activity against Lactuca sativa (lettuce) seeds at 1.2 mM after 7 days relative to control; format: functional; outline: as §3
Lactuca sativa [18] = assay: Antigerminative activity against Lactuca sativa (lettuce) seeds up to 0.8 mM after 7 days relative to control; format: functional, organism-based; outline: as §3
Lactuca sativa [19] = assay: Antigerminative activity against Lactuca sativa (lettuce) seeds at 2 mM after 7 days relative to control; format: functional, organism-based; outline: as §3

Compound | Activity (Lactuca sativa [1]) | Activity (Lactuca sativa [2]) | Activity (Lactuca sativa [3]) | Activity (Lactuca sativa [4]) | Activity (Lactuca sativa [5]) | Activity (Lactuca sativa [6]) | Activity (Lactuca sativa [7]) | Activity (Lactuca sativa [8]) | Activity (Lactuca sativa [9]) | Activity (Lactuca sativa [10]) | Activity (Lactuca sativa [11]) | Activity (Lactuca sativa [12]) | Activity (Lactuca sativa [13]) | Activity (Lactuca sativa [14]) | Activity (Lactuca sativa [15]) | Activity (Lactuca sativa [16]) | Activity (Lactuca sativa [17]) | Activity (Lactuca sativa [18]) | Activity (Lactuca sativa [19])
C=C[C@@H](O)CC#N | Active | inactive | Active | Active | Active | Active | – | – | – | – | – | – | – | – | – | – | – | – | –
N#CC[C@H](O)[C@H]1CS1 | Active | – | – | Active | Active | Active | Active | Dose-dependent effect | – | – | – | – | – | – | – | – | – | – | –
C=C[C@@H]1CNC(=S)O1 | – | – | – | – | – | – | – | – | Active | Active | Active | >40% | Active | inactive | Active | – | – | – | –
N#CC[C@H](O)[C@@H]1CS1 | Active | – | – | Active | Active | Active | – | – | – | – | – | – | – | – | – | Active | 40% | Active | Active
